The results in this text go back to ChEMBL document CHEMBL3120138, “Glucocorticoid receptor modulators informed by crystallography lead to a new rationale for receptor selectivity, function, and implications for structure-based design” (J Med Chem, 2014).

Active and inactive are the calls of the source. The calls are words filed in the database; no cut-off is given here.

The target of test [1] is T1, Glucocorticoid receptor (Homo sapiens, UniProt P04150).
T1 sequence (P04150 whole entry): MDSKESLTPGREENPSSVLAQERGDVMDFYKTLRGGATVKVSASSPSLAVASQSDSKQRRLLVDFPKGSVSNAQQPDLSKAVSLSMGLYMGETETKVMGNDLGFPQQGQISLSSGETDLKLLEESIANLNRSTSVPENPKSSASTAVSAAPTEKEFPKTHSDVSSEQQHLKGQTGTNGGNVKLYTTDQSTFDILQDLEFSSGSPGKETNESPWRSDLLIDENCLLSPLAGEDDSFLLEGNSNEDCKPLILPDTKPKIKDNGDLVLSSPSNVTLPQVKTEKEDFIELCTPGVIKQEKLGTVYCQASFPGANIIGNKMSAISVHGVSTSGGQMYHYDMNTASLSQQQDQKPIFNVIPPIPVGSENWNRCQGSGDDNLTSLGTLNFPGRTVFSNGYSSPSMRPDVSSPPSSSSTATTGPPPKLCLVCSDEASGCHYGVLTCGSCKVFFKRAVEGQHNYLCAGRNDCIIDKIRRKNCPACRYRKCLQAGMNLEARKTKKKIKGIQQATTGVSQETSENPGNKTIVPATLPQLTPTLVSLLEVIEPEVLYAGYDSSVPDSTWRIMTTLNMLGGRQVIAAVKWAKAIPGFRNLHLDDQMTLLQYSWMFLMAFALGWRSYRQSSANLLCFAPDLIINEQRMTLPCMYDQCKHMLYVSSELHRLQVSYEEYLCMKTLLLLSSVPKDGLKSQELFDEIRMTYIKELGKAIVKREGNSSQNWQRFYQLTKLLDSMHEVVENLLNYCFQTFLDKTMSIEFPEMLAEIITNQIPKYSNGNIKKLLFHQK
In words: Displacement of [3H]-dexamethasone from human glucocorticoid receptor expressed in HEK293 cells. The format is cell-based. (Displacement assays read how much labelled ligand stays bound in the presence of the test substance.)

The target of test [2] is T2, Progesterone receptor (Homo sapiens, UniProt P06401).
T2 sequence (P06401 whole entry): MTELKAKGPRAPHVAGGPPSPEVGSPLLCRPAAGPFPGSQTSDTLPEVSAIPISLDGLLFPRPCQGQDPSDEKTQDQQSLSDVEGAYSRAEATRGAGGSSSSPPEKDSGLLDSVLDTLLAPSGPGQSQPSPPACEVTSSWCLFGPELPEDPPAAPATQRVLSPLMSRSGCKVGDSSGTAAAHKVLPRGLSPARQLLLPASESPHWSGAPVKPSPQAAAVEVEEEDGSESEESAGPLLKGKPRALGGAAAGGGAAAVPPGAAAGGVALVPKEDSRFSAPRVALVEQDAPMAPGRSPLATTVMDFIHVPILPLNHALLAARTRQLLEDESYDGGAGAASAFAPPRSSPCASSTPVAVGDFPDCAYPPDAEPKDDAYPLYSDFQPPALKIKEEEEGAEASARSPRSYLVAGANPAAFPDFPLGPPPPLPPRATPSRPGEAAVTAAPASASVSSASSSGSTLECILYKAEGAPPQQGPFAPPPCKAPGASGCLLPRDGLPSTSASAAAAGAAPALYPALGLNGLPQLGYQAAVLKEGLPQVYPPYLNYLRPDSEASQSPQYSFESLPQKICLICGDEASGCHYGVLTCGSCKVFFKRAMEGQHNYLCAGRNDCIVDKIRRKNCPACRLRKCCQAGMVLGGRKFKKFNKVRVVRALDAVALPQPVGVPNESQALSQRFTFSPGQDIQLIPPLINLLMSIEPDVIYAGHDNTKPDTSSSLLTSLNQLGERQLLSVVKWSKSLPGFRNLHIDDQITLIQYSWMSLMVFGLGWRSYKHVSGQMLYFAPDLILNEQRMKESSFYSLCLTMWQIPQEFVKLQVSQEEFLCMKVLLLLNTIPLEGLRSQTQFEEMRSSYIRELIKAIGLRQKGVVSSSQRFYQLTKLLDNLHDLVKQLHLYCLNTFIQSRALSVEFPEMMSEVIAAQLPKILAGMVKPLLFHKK
In words: Displacement of [3H]-methyltrienolone from human progesterone receptor expressed in HEK293 cells. The format is cell-based. In short, it runs like this: (§1)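 Competition binding used lysates of HEK293 cells overexpressing the human receptor. The tracer was ³H-aldosterone for MR and ³H-methyltrienolone for PR. Competitor was tested from 0.01 nM to 10 μM. IC50 was converted to Ki by Cheng–Prusoff. Values are means of at least three experiments, each run in triplicate.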

Test [3] can be described thus: Antiinflammatory activity in PMA-differentiated human U937 cells assessed as inhibition of LPS-induced TNFalpha production incubated for 60 mins prior to LPS challenge measured after 24 hrs. As to conditions: U-937. The class given is functional, cell-based. The method in brief: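 U-937 cells (100 000/well) were differentiated with 20 nM PMA overnight at 37 °C, then refed with PMA-free medium. Cells were pretreated with compound for 60 min, then stimulated with LPS (stock 400 ng/mL) for 24 h at 37 °C. Secreted TNFα was measured by EIA/RIA. Ten-point half-log dilutions were used, each concentration in triplicate.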

The subject of test [4] is Rattus norvegicus. In words: Antiinflammatory activity in po dosed Sprague-Dawley rat assessed as inhibition of carrageenan-induced IL-1beta secretion incubated for 2 hrs prior to carrageenan challenge measured after 5 hrs by ELISA. The class given is functional. The method in brief:
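Male Sprague-Dawley rats (n = 5/group) were dosed at t = 0, and carrageenan was injected into the rear footpad at 2 h. At 5 h the animals were euthanised and the hindpaws weighed to measure edema. Paw exudate was assayed for IL-1β by ELISA.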

Test [5] in a line: Antiinflammatory activity in human CCD-39SK cells assessed as inhibition of IL-1beta-induced IL-6 production incubated for 60 mins prior to IL-1beta induction measured after 24 hrs. The class given is functional, cell-based. The method in brief: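 CCD-39SK fibroblasts (20 000/well) were grown in MEM with 2% charcoal/dextran-treated FBS. Cells were pretreated with compound for 60 min, then stimulated with rhIL-1β (1 ng/mL final) for 24 h at 37 °C. IL-6 in clarified supernatant was measured. […] Ten-point half-log dilutions were used, each in triplicate.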

Test [6] concerns the target T3, Mineralocorticoid receptor (Homo sapiens, UniProt P08235).
T3 sequence (P08235 whole entry): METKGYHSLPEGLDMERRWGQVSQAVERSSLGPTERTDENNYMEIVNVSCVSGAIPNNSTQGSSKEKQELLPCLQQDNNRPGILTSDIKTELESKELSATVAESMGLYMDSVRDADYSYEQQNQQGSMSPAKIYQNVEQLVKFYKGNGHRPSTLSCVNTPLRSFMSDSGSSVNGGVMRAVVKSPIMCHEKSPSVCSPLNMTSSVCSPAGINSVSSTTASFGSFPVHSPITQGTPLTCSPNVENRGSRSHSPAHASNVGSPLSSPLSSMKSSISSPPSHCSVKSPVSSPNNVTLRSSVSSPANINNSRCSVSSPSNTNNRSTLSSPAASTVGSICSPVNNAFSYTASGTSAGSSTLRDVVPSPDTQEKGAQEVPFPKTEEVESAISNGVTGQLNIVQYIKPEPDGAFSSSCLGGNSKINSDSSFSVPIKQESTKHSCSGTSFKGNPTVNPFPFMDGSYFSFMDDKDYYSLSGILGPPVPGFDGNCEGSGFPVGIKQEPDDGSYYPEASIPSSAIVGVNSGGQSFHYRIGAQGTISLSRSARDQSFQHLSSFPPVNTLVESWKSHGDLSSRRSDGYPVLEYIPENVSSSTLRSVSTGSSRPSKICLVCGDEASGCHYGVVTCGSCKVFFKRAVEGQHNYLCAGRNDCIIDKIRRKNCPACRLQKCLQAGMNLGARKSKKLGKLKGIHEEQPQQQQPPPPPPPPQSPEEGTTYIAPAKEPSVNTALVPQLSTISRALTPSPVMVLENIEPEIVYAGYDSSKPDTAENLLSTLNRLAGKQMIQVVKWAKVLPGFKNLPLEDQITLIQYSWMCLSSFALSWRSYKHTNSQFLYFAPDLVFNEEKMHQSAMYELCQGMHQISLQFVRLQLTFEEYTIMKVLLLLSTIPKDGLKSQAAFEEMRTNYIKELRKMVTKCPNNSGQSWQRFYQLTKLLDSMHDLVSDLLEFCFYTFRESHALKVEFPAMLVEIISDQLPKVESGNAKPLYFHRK
Description: Displacement of [3H]-aldosterone from human mineralocorticoid receptor expressed in HEK293 cells. The class given is cell-based. In short, it runs like this:
as §1

For test [7], the target named is T4, Glucocorticoid receptor (Homo sapiens) (UniProt P04150).
T4 sequence (whole entry): T1 sequence (P04150 whole entry)
Description: Transactivation of human glucocorticoid receptor expressed in HEK293 cells at 10 uM after 24 hrs by luciferase reporter gene assay relative to control. The format is cell-based. The method in brief: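 HEK293 cells were transfected in DMEM with 5% charcoal-stripped FBS, using a CMV-hGR plasmid and a luciferase reporter driven by 2×GRE plus the TK promoter. After overnight incubation, cells were replated and exposed to compound for 24 h, then lysed for luciferase readout.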
A general note: In a reporter assay the amount or activity of a reporter protein is the signal.

For test [8], the system named is Rattus norvegicus. Description: Antiinflammatory activity in Lewis rat collagen-induced arthritis model assessed as reduction in ankle diameter at 10 mg/kg, po administered for 15 days measured during compound dosing. The format is functional, organism-based. Also noted: dose 10 mg/kg. The method in brief: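 Female Lewis rats received collagen injected at the tail base, and disease developed over 14 d. Responding rats (groups of n = 10) were then dosed orally once daily for the next 15 d. Ankle/paw diameter was measured throughout the live phase and summarised as AUC. Hindpaw histology was scored blind from 0 (normal) to 5 (vehicle-level). Statistics used Student's t test vs vehicle, p < 0.01.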

Test [9] concerns Rattus norvegicus. Description: Antiinflammatory activity in po dosed Sprague-Dawley rat assessed as inhibition of carrageenan-induced paw edema incubated for 2 hrs prior to carrageenan challenge measured after 5 hrs […]. The class given is functional. On the technique in general: Carrageenan injected into the paw causes an acute inflammation.

Regarding `C(=C1c2ccccc2CCc2ccccc21)c1ccccc1`, in test [1], the Ki (usually the equilibrium dissociation constant of an inhibitor or competing ligand from its target) was more than 100 nM.
`CS(=O)(=O)Nc1ccccc1C=C1c2ccccc2CCc2ccccc21` yielded a Ki in [1] of more than 100 nM.
The same measure, in the same setting: under `Nc1cccc(C=C2c3ccccc3CCc3ccccc32)c1` stands more than 100 nM; under `CCOc1cccc2c1/C(=C(/CC)c1cccc(N(CC)S(C)(=O)=O)c1)c1ccccc1OC2`, more than 100 nM.
On the same count and under the same terms, the same measure for `CNS(=O)(=O)c1cccc(C=C2c3ccccc3CCc3ccccc32)c1`: more than 100 nM.
For the compound `C[C@@H]1C[C@H]2[C@@H]3CCC4=CC(=O)C=C[C@]4(C)[C@@]3(F)[C@@H](O)C[C@]2(C)[C@@]1(O)C(=O)CO` [DEXAMETHASONE], in test [2], the Ki came out at 561 nM.
`CS(=O)(=O)Nc1ccc(C=C2c3ccccc3CCc3ccccc32)cc1`: the Ki in test [1] is more than 100 nM.
Turning to `C[C@]12C=CC(=O)C=C1CC[C@@H]1[C@@H]2[C@@H](O)C[C@@]2(C)[C@H]1CC[C@]2(O)C(=O)CO` [PREDNISOLONE], the IC50 (commonly the concentration needed to halve the response being measured) in test [3] was 8.2 nM; in test [5] it was 7.26 nM. For the same compound, the values for the ED50 in [4] and in [9] were 0.31 mg/kg and 7.6 mg/kg, respectively. The compound also yielded a Ki in test [6] of 0.29 nM. The compound further returned an Efficacy in test [7] of 114%. Further, the outcome in [8] was Active.
